PMC5014123 (Nature communications, 2015)
Read-outs that look alike come from different tables or passages of the source.

Key:
ADAM8 [1] = target: T1, ADAM8 (Homo sapiens, UniProt P78325); assay type: cell-based
T1 sequence (P78325 17-824): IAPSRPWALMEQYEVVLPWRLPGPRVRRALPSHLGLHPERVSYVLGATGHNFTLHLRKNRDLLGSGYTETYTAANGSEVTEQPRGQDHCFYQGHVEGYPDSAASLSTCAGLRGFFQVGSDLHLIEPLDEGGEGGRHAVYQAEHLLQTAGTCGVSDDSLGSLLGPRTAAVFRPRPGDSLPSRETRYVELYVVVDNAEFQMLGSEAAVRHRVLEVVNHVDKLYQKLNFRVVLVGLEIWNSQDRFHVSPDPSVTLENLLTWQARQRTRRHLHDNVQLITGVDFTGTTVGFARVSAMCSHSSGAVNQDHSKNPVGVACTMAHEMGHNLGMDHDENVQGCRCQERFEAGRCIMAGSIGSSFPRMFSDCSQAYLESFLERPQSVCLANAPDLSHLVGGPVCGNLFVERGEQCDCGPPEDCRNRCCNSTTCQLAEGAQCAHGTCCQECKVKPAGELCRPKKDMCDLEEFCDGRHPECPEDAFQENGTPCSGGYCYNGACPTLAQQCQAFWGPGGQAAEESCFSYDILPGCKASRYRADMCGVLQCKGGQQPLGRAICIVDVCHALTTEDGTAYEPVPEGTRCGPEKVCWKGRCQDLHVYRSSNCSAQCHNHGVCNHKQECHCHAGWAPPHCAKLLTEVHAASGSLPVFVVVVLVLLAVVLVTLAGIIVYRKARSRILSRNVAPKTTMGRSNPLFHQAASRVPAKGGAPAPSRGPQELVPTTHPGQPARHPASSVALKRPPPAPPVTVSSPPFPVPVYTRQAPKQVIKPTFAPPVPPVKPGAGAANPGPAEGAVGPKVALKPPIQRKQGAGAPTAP

MMP-2 = test: PrAMA inference of MMP-2 activity in PDAC cell lines; assay type: cell-based, human; settings: Panc1_A8 cells, 1 µM, 24 hours, relative to vehicle
How it was run: (§1)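 Cells were cultured in duplicate for 24 h in serum-free, phenol-red-free DMEM, and medium and sucrose-buffer membrane fractions were collected. […] Activities were inferred from fold-change cleavage rates against purified-enzyme specificity matrices, in three repeats. Panc1_A8 received 1 uM test compound for 24 h versus vehicle; AsPC-1 knockdowns were compared with shCtrl.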

MMP-14 = test: PrAMA inference of MMP-14 activity in PDAC cell lines; assay type: cell-based, human; settings: Panc1_A8 cells, 1 µM, 24 hours, relative to vehicle
How it was run: as §1

ADAM8 [2] = target: T1, ADAM8; test: PrAMA inference of ADAM8 activity in PDAC cell lines; assay type: cell-based; settings: Panc1_A8 cells, 1 µM, 24 hours, relative to vehicle
ADAM8 [3] = target: T2, ADAM8 (Homo sapiens, UniProt P78325); assay type: biochemical
T2 sequence (P78325 17-497): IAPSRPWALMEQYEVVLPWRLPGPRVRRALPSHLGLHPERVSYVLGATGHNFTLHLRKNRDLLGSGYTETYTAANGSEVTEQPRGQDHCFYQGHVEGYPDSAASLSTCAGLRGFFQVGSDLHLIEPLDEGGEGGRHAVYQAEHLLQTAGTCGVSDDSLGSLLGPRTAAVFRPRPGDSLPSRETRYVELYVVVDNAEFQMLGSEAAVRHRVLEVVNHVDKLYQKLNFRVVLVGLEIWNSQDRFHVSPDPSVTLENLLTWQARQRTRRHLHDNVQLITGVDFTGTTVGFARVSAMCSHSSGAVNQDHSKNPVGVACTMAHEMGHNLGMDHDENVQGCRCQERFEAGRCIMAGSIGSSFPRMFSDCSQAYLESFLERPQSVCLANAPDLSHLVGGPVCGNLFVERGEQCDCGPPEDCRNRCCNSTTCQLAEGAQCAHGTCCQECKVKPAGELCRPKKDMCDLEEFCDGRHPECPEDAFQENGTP

Panc1_A8 cells = test: Invasion assay of Panc1_A8 cells; assay type: cell-based, human; settings: matrigel, 10 µM, 18h
How it was run: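 Panc1_ctrl and Panc1_A8 cells were run in duplicate with the ERK1/2 inhibitor U0126 (10 uM) for 18 h. Invasiveness is expressed relative to control. Statistics were by ANOVA and Student's t-test.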

ERK1/2 phosphorylation = test: Western blot of ERK1/2 phosphorylation in Panc1 cells; assay type: cell-based, human; settings: Panc1_A8 cells; BK-1361 500 nM; U0126 10 µM
How it was run: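 ERK1/2 phosphorylation in Panc1_ctrl and Panc1_A8 cell lysates was detected by western blot with antibodies against the phosphorylated kinase forms, with or without 500 nM test compound.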

Structure (SMILES)	IC50 (ADAM8 [1])	MMP-2 activity (PrAMA), Panc1_A8 (MMP-2)	MMP-14 activity (PrAMA), Panc1_A8 (MMP-14)	ADAM8 activity (PrAMA), Panc1_A8 (ADAM8 [2])	IC50 (ADAM8 [3])	invasion of Panc1_A8 cells (ERK1/2 inhibitor) (Panc1_A8 cells)	ERK1/2 phosphorylation (pERK1/2) (ERK1/2 phosphorylation)
CNC(=O)[C@H](Cc1ccccc1)NC(=O)[C@H](CC(C)C)[C@H](CSc1cccs1)C(=O)NO [BB-94, Batimastat]	57 ± 6 nM	reduced	reduced	reduced	–	–	–
CNC(=O)[C@@H](NC(=O)[C@H](CC(C)C)[C@H](O)C(=O)NO)C(C)(C)C [BB-2516, Marimastat]	1250 ± 103 nM	–	–	–	1050 ± 154 nM	–	–
N#CC(=C(/N)Sc1ccccc1N)/C(C#N)=C(/N)Sc1ccccc1N [U0126]	–	slight effect	greater effect	not affected	–	decreased invasion	blocked ERK1/2 phosphorylation
